Compound activity (PubChem)
RAM inhibit: inhibitors of the yeast RAM network | S. cerevisiae dse1pr::URA3 reporter, 5-FOA growth OD615, 2 d; analog-sensitive cbk1-as2 kinase mutant strain | inhibition, % at 50 µM | actives 1.8% (n = 190,000);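 active = inhibition above a set limit, 3 SD over mean compound inhibition, cut at about 8.4% in these data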;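 also: 0% = DMSO-only wells with no growth and 100% = 10 µM 1-NA-PP1 full growth; inhibition rescues growth on 5-FOA so higher OD means more RAM inhibition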
Yeast life ext: extends the lifespan of yeast; S. cerevisiae growth with nicotinamide, OD615; deaD strain in restrictive glucose medium; inhibition of the nicotinamide effect, % at 10 µM; actives 0.68% (n = 130,000); AID 775;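 active = inhibition above a set limit, placed 3 SD over the median of all compounds, cut at about 26% in these data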;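 also: 0% = nicotinamide-treated wells and 100% = cells grown without nicotinamide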
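assay system = DeaD-strain S. cerevisiae | measured by = absorbance at 615 nm | probe or stimulus = nicotinamide 1.5 mM | buffer or medium = CSMM-D glucose medium, restrictive | times = 48 h at 30 °C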
Yeast growth inh: chemicals that inhibit yeast BB579 growth in restrictive medium (lifespan-shortening candidates); inhibition, % at 10 µM; actives 0.51% (n = 140,000); S. cerevisiae BB579 growth, OD615, 48 h;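 active = inhibition above a set limit, 3 SD over the mean compound inhibition, cut at about 44% in these data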
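controls = amphotericin B 10 µg/mL, positive | assay system = DeaD yeast strain BB579 | schedule = 48 h compound exposure at 30 °C after 4 h preincubation | detection = OD615 turbidity measurement | medium = restrictive CSMM-D medium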
Measles CPE: protection of cells from measles virus. actives 1.5% (n = 140,000). Measles virus-infected cells, CPE protection, absorbance. protection (pct of control), % at 4 µM; in the data active = protection mostly above about 24%, no sharp cut-off; inactive = mostly below about 26%
Starred values were filed as active, the others as inactive; x = no result given. An excerpt weighted towards active compounds, which were near 3.8% of everything screened.

SMILES	RAM inhibit	Yeast life ext	Yeast growth inh	Measles CPE
CN(C)/C=N/C(=S)Nc1ccc(Cl)cc1Cl	1	x	x	x
Cn1cccc1CNC(=S)Nc1ccccc1F	2	x	x	x
COc1ccc(NC(=O)Cn2c(=O)n(-c3ccc(CC(=O)NCc4ccco4)cc3)c(=O)c3ccccc32)cc1	3	x	x	x
O=C(Nc1ccc(C(=O)N2CCOCC2)cc1)c1cc(-c2cccnc2)nc2ccc(Cl)cc12	2	x	x	x
Cc1ccc(Cl)cc1NC(=S)N(CCN(C)C)C(C)c1ccccn1 (stereo not drawn)	1	x	x	x
COc1ccc(C(=O)CC(=O)C(=O)NCCc2cccc(C)c2)cc1	4	2	35	3
COc1cc(NS(=O)(=O)c2ccc(N/C=C(\C=O)c3nc4ccccc4o3)cc2)nc(OC)n1	6	0	-37	x
Cc1ccc(SCc2ccc(C(=O)Nc3ccccc3C(=O)NC(C)C)cc2)cc1	9.1*	5	-39	x
OCCC1CN(Cc2ccon2)CCN1Cc1ccc(F)c(F)c1 (stereo not drawn)	1	x	x	x
Cc1ncc(CO)c2cc(C(N)=O)c(=Nc3ccccc3)oc12	1	-17	-35	48*
CCOC(=O)C1=C(C)NC(SCC(=O)OC)=C(C#N)C1c1ccc(C(=O)OC)cc1 (stereo not drawn)	11*	5	-3	12
O=C(O)CCCN1C(=O)C(=O)/C(=C(/O)c2ccccc2)C1/C=C/c1ccccc1 (stereo not drawn)	5	x	x	x
Cc1ccc(C(=O)NN2C(=O)/C(=C/c3cn(C)c4ccccc34)SC2=S)cc1	6	3	-20	21
CN(C(=O)CSc1nc2c(cnn2-c2ccccc2)c(=O)[nH]1)C1CCS(=O)(=O)C1 (stereo not drawn)	4	x	x	x
Cc1ccc(NC(=S)NC(=O)c2ccc(-c3ccc(Cl)cc3)o2)c(O)c1	10*	4	-35	12
CCS(=O)(=O)n1nc(-c2ccccc2)nc1NCc1ccco1	0	-15	-51	14
O=C(COC(=O)C12CC3CC(CC(C3)C1)C2)NCCc1ccccc1	0	5	2	43*
O=C1c2cccnc2C(Nc2ccc(Br)cc2Br)N1Cc1cccs1 (stereo not drawn)	4	x	x	x
O=C(N/N=C/c1sc2ccccc2c1O)c1cccc2ccccc12	3	-4	91*	3
CC(C)Cn1ccc(=O)n(CC(C)C)c1=O	0	0	-12	18
CC(C)(C)C(=O)/C(=C/c1cccc([N+](=O)[O-])c1)n1cncn1	-1	56*	4	0
CC[n+]1c(-c2ccccc2)csc1Nc1c(C)n(C)n(-c2ccccc2)c1=O	0	2	-40	6
O=C(Nc1cccc(F)c1)c1cc(S(=O)(=O)NCCC2=CCCCC2)ccc1F	11*	2	-42	25
Cc1nn(-c2ccccc2)c2sc(C(=O)O)cc12	0	-26	50*	29
CCCNC(=O)CCC(NS(=O)(=O)c1ccc(C)cc1)C(=O)NCCC (stereo not drawn)	2	80*	-33	25
SMILES	RAM inhibit	Yeast life ext	Yeast growth inh	Measles CPE
Cc1ccc(/C=C2\C(=O)Nc3ccccc32)o1	1	-7	60*	4
CC(Oc1ccc(Cl)cc1Cl)C(=O)NC1=NN(c2ccccc2)C(=O)C1 (stereo not drawn)	1	-19	98*	2
COc1ccc(-c2nnc3ccc(SCC(=O)Nc4nc5ccc(C)cc5s4)nn23)cc1OC	7	7	-1	28*
Cc1ccc(NC(=O)OCc2cc(-c3ccccc3)on2)cc1	9.9*	x	x	x
CCOCCCn1c(=S)[nH]c2cc(C(=O)NCCN(CC)CC)ccc2c1=O	0	-6	8	34*
COCCN(CC(=O)NCC1CCCO1)C(=O)CCC(=O)Nc1ccccn1 (stereo not drawn)	1	x	x	x
COc1ccccc1NC(=O)COC(=O)C12CC3CC(CC(Cl)(C3)C1)C2	11*	x	x	x
CCOC(=O)N1CCC(N(CCOC)C(=O)Nc2ccc(CC)cc2)CC1	1	-9	14	8
CCOc1ccccc1N(C)C(=O)c1nn(-c2ccc(OC)cc2OC)c(=O)c2ccccc12	3	x	x	x
CC(C)(C)N/N=C/c1cc(Cl)cc([N+](=O)[O-])c1O	-1	-8	92*	12
COc1ccc(C(=O)N/N=C/c2cccc3cccnc23)cc1	1	-12	-5	6
CCC(C)NCCOCCSc1ccc(Cl)cc1 (stereo not drawn)	3	-1	-28	52*
COC(=O)c1sc2cc([N+](=O)[O-])cc(SCC(C)C)c2c1N	11*	7	-51	14
CCN(CC)S(=O)(=O)c1cc(C(=O)Nc2cccnc2Cl)ccc1Cl	1	x	x	x
Cc1cc(/C=C(\C#N)C(=O)NCc2ccco2)c(C)n1-c1ccc(C(=O)O)cc1	6	x	x	x
O=C(CN1C2=NCCCN2c2ccccc21)c1ccc([N+](=O)[O-])cc1	0	x	x	x
O=C(OCn1ncc(Br)c(Br)c1=O)c1ccc(F)cc1	-1	-11	91*	0
Cc1occc1C(=O)NC1CCCCCCC1	0	6	-1	28*
O=C(CCNC(=O)c1ccccc1Cl)Nc1nnc(C2CC2)s1	1	x	x	x
